{"data": "Measurements collected from several papers", "BCHE": "Cholinesterase (BCHE, Homo sapiens, UniProt P06276)", "MC4R": "Melanocortin receptor 4 (MC4R, Homo sapiens, UniProt P32245)", "CYSLTR1": "Cysteinyl leukotriene receptor 1 (CYSLTR1, Homo sapiens, UniProt Q9Y271)", "note": "Protocols differ between the studies behind these lines."}
{"Structure (SMILES)": "C=CCn1c2cc(OC(=O)CCCCCCN3CCN(Cc4ccccc4)CC3)ccc2c2ccnc(C)c21", "target": "BCHE", "test": "enzyme activity, inhibitor, Ellman", "setting": "1 µM", "inhibition [%]": 36.8}
{"Structure (SMILES)": "COc1ccc(S(=O)(=O)N2CCCCC2)cc1C", "target": "MC4R", "test": "ligand displacement, radioligand", "setting": "10 µM", "inhibition [%]": "< 30"}
{"Structure (SMILES)": "C=CCn1c2cc(OC(=O)CCCCN3CCN(Cc4ccccc4F)CC3)ccc2c2ccnc(C)c21", "target": "BCHE", "test": "enzyme activity, inhibitor, Ellman", "setting": "1 µM", "inhibition [%]": 21}
{"Structure (SMILES)": "[C-]#[O+]", "target": "Catalase (CAT, Bos taurus, UniProt P00432)", "test": "enzyme activity, inhibitor", "setting": "1 mM", "inhibition [%]": 70}
{"Structure (SMILES)": "CCN(CC)CCCC[C@H](NC(=O)[C@H](CC(C)C)NC(=O)[C@H](C)NC(=O)[C@H](Cc1ccccc1)NC(=O)c1ccc(C(C)(C)C)cc1)C(=O)N[C@@H](CO)C(=O)OC", "target": "MC4R", "test": "ligand displacement, radioligand", "setting": "10 µM", "inhibition [%]": 16}
{"Structure (SMILES)": "C#Cc1n[nH]c2c(-c3cn(C(C)c4ccccn4)c(=O)[nH]c3=O)cc(F)cc12 (centres unmarked)", "target": "Fibroblast growth factor receptor 4 (FGFR4, Homo sapiens, UniProt P22455)", "test": "enzyme activity, inhibitor", "setting": "1 µM", "inhibition [%]": 0.5}
{"Structure (SMILES)": "COc1ccc2c(c1)[nH]c1c(C)nccc12", "target": "BCHE", "test": "enzyme activity, inhibitor, Ellman", "setting": "1 µM", "inhibition [%]": 25.7}
{"Structure (SMILES)": "COc1cc(CNC(=O)CCCC/C=C/C(C)C)ccc1O", "target": "DNA dC->dU-editing enzyme APOBEC-3B (Homo sapiens, UniProt Q9UH17)", "test": "enzyme activity, inhibitor, fluorescence", "setting": "100 µM", "inhibition [%]": 32.3}
{"Structure (SMILES)": "C=CCn1c2cc(OC(=O)CCCCN3CCN(Cc4cccc(C(F)(F)F)c4)CC3)ccc2c2ccnc(C)c21", "target": "BCHE", "test": "enzyme activity, inhibitor, Ellman", "setting": "1 µM", "inhibition [%]": 40.2}
{"Structure (SMILES)": "CN(CCN1CCC(OC(=O)Nc2ccccc2-c2ccccc2)CC1)C(=O)c1ccc(CN2CCC(C(N)=O)CC2)cc1", "target": "CYSLTR1", "test": "ligand displacement, radioligand", "setting": "1 µM", "inhibition [%]": -13}
{"Structure (SMILES)": "O=C(Nc1cccnn1)N1CCN([C@@H]2CCOc3cc(C(F)(F)F)ccc32)CC1", "target": "Somatostatin receptor type 1 (SSTR1, Homo sapiens, UniProt P30872)", "test": "cell-free assay", "setting": "20 µM", "inhibition [%]": 10}
{"Structure (SMILES)": "C#Cc1n[nH]c2c(-c3cn([C@@H](C)c4ccccc4)c(=O)[nH]c3=O)cc(F)cc12", "target": "Fibroblast growth factor receptor 1 (FGFR1, Homo sapiens, UniProt P11362, V561M)", "test": "enzyme activity, inhibitor", "setting": "0.1 µM", "inhibition [%]": -4.7}
{"Structure (SMILES)": "Cn1cc(-c2cccc(N3CCc4c(sc5c4CC(C)(C)C5)C3=O)c2CO)cc(Nc2ccncn2)c1=O", "target": "Tyrosine-protein kinase Fgr (FGR, Homo sapiens, UniProt P09769)", "test": "enzyme activity, inhibitor", "setting": "1 µM", "inhibition [%]": 53}
{"Structure (SMILES)": "CC(C)N1CCC[C@H]1CNC(=O)c1cn(C2CCCC2)c(=O)c2c1c1ccccc1n2C", "target": "CYSLTR1", "test": "ligand displacement, radioligand", "setting": "10 µM", "inhibition [%]": 22}
